In the EternaBench riboswitch data:

System: MS2 coat protein
Assay: apparent Kd, MS2 coat protein; higher = weaker binding; RNA-MaP array; FMN 200 µM where present
Procedure, shortened: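 The apparent Kd comes from binding curves fitted cluster by cluster, filtered, and summarised as a median. Those curves followed SNAP-549-labelled MS2 coat protein from 0.7 or 1.5 nM, doubling to 3 µM, on Illumina sequencing-chip clusters where stalled E. coli RNA polymerase had transcribed the designs, without and then with constant ligand. The buffer was 100 mM Tris-HCl pH 7.5, 80 mM KCl, 4 mM MgCl2, BSA, DTT, yeast tRNA and Tween-20, and green signal was normalised to red-channel RNA signal and control-cluster median Fmax.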

[1] = designed as: OFF switch for flavin mononucleotide, no ligand
[2] = ligand present: flavin mononucleotide, designed as: OFF switch for flavin mononucleotide
[3] = designed as: ON switch for flavin mononucleotide, no ligand
[4] = ligand present: flavin mononucleotide, designed as: ON switch for flavin mononucleotide

Row | Sequence | apparent Kd [1] [nM] | apparent Kd [2] [nM] | apparent Kd [3] [nM] | apparent Kd [4] [nM]
1 | GGUCAUCAAGUCAGGAUAUCGUCUGGUCGGUCUGGCGAGAAGGGACAUGAGGAUCACCCAUGUCGUCUCAUCAG | 15.2 | 17.7 | – | –
2 | GAGUAGAUAGCAGGAUAUCUAUUUCCUACAUGAGGAUCACCCAUGUAGAUGAUCACCCAUGUAAAGGAGAAGGGCUAUCUAUUC | – | – | 355 | 160
3 | UUUUUUGUUGUGAGGAUAUCGUUUUUGUUUUGGAUCGAGAAGGCACAUGAGGAUCACCCAUGUUUGUUGUGGUU | 88.8 | 159 | – | –
4 | GUGCCUUGGGAGAAGGUUAUUAGCAAAGCUAUUAAAGGAUAUUCAUACCGGAAACGGACAUGAGGAUCACCCAUGUGGCACAAA | – | – | 1630 | 122
5 | UGUCGGAGCAGAGGAUAUUACAUGAGGAUCACCCAUGUAUGAACCAAUAUCUGGAAACAGCAAUGUAAGAAGGCUGCUCCGACA | 7.16 | 47.3 | – | –
6 | UUUUAACAUGAGGAUCACCCAUGUGAGGAUAUCGAAAUUUAUAUUUAUAUUAAUAUUUCGAGAAGGCACAUUUU | 195 | 191 | – | –
7 | GCCAGGAUGUAAGGAUAUGCUGAGGAUAACUCAGCAGAAGGUACAUGAGGAUCACCCAUGUAAUCCUAAUAAUAAUAACCUGGC | 11.5 | 17.4 | – | –
8 | CUCGAGUGAGGAUAUUGAAUCGGCGGCUGACCGCACGAGCUCGAGAAGGCACAUGAGGAUCACCCAUGUGGGUC | 15.2 | 27.3 | – | –
9 | GGGUACAUCGGAGGAUAUCAUGUAAAUACAUGAGGAUCACCCAUGUCGAUGGAGACAUCGGAGUUUGAGAAGGCCGAUGUACCG | – | – | 150 | 6.58
10 | GCGUAUAUAAGAUUUAUUAAACAGUCAGAAGGUGAUAAUACGACAUGAGGAUCACCCAUGUAAUUCAAGGAUAUGAUCAUACGC | – | – | 98.5 | 27.2
11 | UAAAAGACUAGCGAUCUAAAGAUCACAUGAGGAUCACCCAUGUAGGAUAUGAGCAGAAAAUCUGCUCAGAAGGACAUGCUAGUC | 5.88 | 9.18 | – | –
12 | AUAAUUUUAUAUAUCUUUUUAAUCAGAAGGCAUAACAUGAGGAUCACCCAUGUAUAUUAUAGUUAUGAGGAUAUGAUUUGGUUA | 8.94 | 11.3 | – | –
13 | ACAUGAGGAUCACCCAUGUGUGCAUAGGAUAUUGAGGAUCAGGGAUGUUUUUUUGGAUAUGCCCACAAGAAGGAUGAAAGUAUU | – | – | 13.2 | 12.6
14 | UUUAAGUCAGGAUAUCGUUAAUUUAAUUAUUUGUUUUAGUUCGAGAAGGGACAUGAGGAUCACCCAUGUAAUUU | 38.8 | 41.8 | – | –
15 | UUUACAUGAGGAUCACCCAUGUCUUGAAAGAUUAGUUCUGGUGAGGAUAUACAUGAUAAAGAAUUGUAGAAGGCACUGGGUACA | – | – | 113 | 33.1
16 | GUGCACACUCGAGGAUAUCGGAGAGGACUCCUUCGAGAAGGCGAUUCGUGCCGUGUUAUUCUGGACAUGAGGAUCACCCAUGUG | – | – | 126 | 38.2
17 | AUUAUUUAGUGAGGAUAUACAGAUUAUGAGUUUGUAGAAGGCACUUUCCUCAGGACAUGAGGAUCACCCAUGUGUUAAUAAGAU | 89.7 | 316 | – | –
18 | GGUGGACAUGAGGAUCACCCAUGUGAGGAUAUCGGCUGGUACGUGUUGGCUGGCUUCUCGAGAAGGCACAUAGU | 64.7 | 75.4 | – | –
19 | GGUUUGGGAGGAUAUGGCUUGAAUGACAUGAGGAUCACCCAUGUAAGUGGAUCUUCCGGGCCAGAAGGCUCGGGCC | 63.8 | 136 | – | –
20 | GGAUAGGACAGAGGAUAUACGUGCUAGAGAUACUAGCAAUAUUUCCUCACAUGAGGAUCACCCAUGUAGAAGGCUGUCCUAUCG | 6.26 | 73.7 | – | –
21 | GAUCCUUCUGUUAGGAUAUGCUUUGGGCUUCCGCAGCAGAAGGAACAUGAGGAUCACCCAUGUUCGAUGCCGUC | 60.4 | 59.9 | – | –
22 | UACAGACAUGAGGAUCACCCAUGUGAGGAUAUUUCUGCUGGGAUCAGCCCAAUAUGCGAGAGAAGGCACUAGGG | 133 | 184 | – | –
23 | CCAGAGUGAGGAUAUGCAUAAAGGUGCUGUCCCGUGGCUUGACAUGAGGAUCACCCAUGUAGAAGGUGCGUUGU | 48.7 | 40.3 | – | –
24 | UAAAUGUCAGGAUAUUGUUAAUUUAGUUGUUUGUAUUAGUUCGAGAAGGGACAUGAGGAUCACCCAUGUUAAUU | 30.2 | 36 | – | –

Row | Sequence | apparent Kd [1] [nM] | apparent Kd [2] [nM] | apparent Kd [3] [nM] | apparent Kd [4] [nM]
25 | AACAGGGAUUCAGGAUAUAUUAGCCGAGGCCGCGUAGAAGGGAAAUCCUGACAUGAGGAUCACCCAUGUCGACCCGCCUUCCAC | – | – | 23.1 | 22.9
26 | UUAUGUGUCGUAGGAUAUCAUUAGAUUUGUAAUUUAAUUGUAAUUUACAUAUGAGAAGGACGUAUACAUGAGGAUCACCCAUGU | 25.5 | 35.9 | – | –
27 | AAUUGUUUCUGAGGAUAUCAGUAGUAUGCUUUUUGAGAAGGCAGUACAUGAGGAUCACCCAUGUUGUGGUUUGAUAGAAUGAUA | – | – | 193 | 182
28 | AAAAAACAUGAGGAUCACCCAUGUCCUCGGACAUGAGGAUAUGUACAGACUUCGGUCUGUACAGAAGGCAUGUCUU | – | – | 302 | 308
29 | GGUCCGUGUACAUGAGGAUCACCCAUGUCGAUGUUUCCUGGACAGGAUAUAUGCUUAAUACCGACAUAGAAGGGUCCACGUGUG | – | – | 91 | 191
30 | UCUGCAUAGUCAGGAUAUGCAAAGUAAGCUAUGGAAACAUAGCUUACAACAUGAGGAUCACCCAUGUAGAAGGGACUGUGCAGA | 14.1 | 13 | – | –
31 | AAAAAGGCAGGAUAUACAUGAGGAUCACCCAUGUAAAGAAAGAAAGAAGAAAGGGAAAGUAGAAGGGCCAAAAA | 38.2 | 46 | – | –
32 | AGUUGGCGAGGAUAUACAUGAGGAUCACCCAUGUGAGAGAAAAAAGUGAGAAAGAAAAGUAGAAGGCGCUGACA | 45.3 | 217 | – | –
33 | AUAUUGUGAGGAUAUGAACAUAGUAUCGAAAGAUACUAAGUUCAGAAGGCACAUGAGGAUCACCCAUGUUUCUC | 70.2 | 738 | – | –
34 | UCAAUUUUGCGAGGAUAUCGACCAUUCCUCUUUACAUGAGGAUCACCCAUGUACUUAUUCUACAACGAGAAGGCGCUCAUAGUU | 37.5 | 43 | – | –
35 | GCCAGAGCAGGAUAUCUAAUAUGUCACAUGAGGAUCACCCAUGUCCAGCGAAAGCUGGAGGGAGAAGGGCUCUGGC | 65.6 | 24.4 | – | –
36 | AAUAAGUGAGGAUAUACGUCUGGACCCGGGAGGGCUAUAUAACAUGAGGAUCACCCAUGUAGAAGGCACAAUAA | 13.9 | 15.9 | – | –
37 | AAUUACAGAUAAGGAUAUUGACAUGAGGAUCACCCAUGUAUUUGGGAAUGUUUACUGAAUUCUUACGAGAAGGUAUACGUACUU | 123 | 87 | – | –
38 | GCCUUACCGGUCAGGAUAUACAUUUGUUACUCUUUGUAGAAGGGACAUGAGGAUCACCCAUGUACAUUACAUUC | 19.1 | 19.2 | – | –
39 | UAUGUGACACAGAAGGCCAGUCACAUGAGGAUCACCCAUGUAGUAAAGUGGAGGAUAUGUGUGCCUAGCAACUUACUAGCAAGA | – | – | 107 | 9.61
40 | AUAGCCGGGAGGUAAACUCGUGCGGCAGAAGGGUGAUACUGGACAUGAGGAUCACCCAUGUGCACACAGGAUAUGCCCGCGAGC | – | – | 159 | 33.3
41 | GUCAGCUCGUGAGGAUAUACAACACUGCUUCGGCAGUGUAGUAAGAUCACAUGAGGAUCACCCAUGUAGAAGGCACGAGCUGAU | 6.05 | 26.3 | – | –
42 | CGAUAAUAUAGUUAUCCGUAGCGAACAUGAGGAUCACCCAUGUAGGAUAUGUUACUAAACUAGUAACAGAAGGGCAUGAGUCUU | 32.1 | 74.5 | – | –
43 | UUGGACGUCGUAGGAUAUGUAGGAUAUUCCUACAUGAGGAUCACCCAUGUUGACAUGGAAGAUGGACAGAAGGACGAUGUCCAU | – | – | 983 | 42.1
44 | CGGAGCAUCGAGAAGGGCACAUGGACAACUAAACAUGAGGAUCACCCAUGUGCAGGAUAUCGAAAAUCAUGUGGCCUUGGCCGU | 15.9 | 155 | – | –
45 | AAAAAACAUGAGGAUCACCCAUGUGAGGAUAUCCGAAAAAAAAAAAAAAAAAAAAAAAGGAGAAGGCGCAGCAA | 242 | 206 | – | –
46 | GUAGCAAUCGGAGGAUAUUCAUGAUACAUGAGGAUCACCCAUGUUAAUAUGGGAGAAGGCCGAUUGCUACAAGAGCGAAAGCUC | – | – | 47.9 | 8.05
47 | AAGCGAGGGACAGGAUAUGCGGCGAAACUCGCCGCAGAAGGGUCGACAUGAGGAUCACCCAUGUCCUUACGCUCCAAGUAGUGG | – | – | 101 | 250
48 | AUAGUACAUGAGGAUCACCCAUGUCAGGAUAUCGGAUGUGACAUGAAAAAAAUGUUAAUGAGAAGGGACUAUAA | 43.6 | 49 | – | –
